Laboratory results taken from ChEMBL document CHEMBL1649213, “The arabinosyltransferase EmbC is inhibited by ethambutol in Mycobacterium tuberculosis” (2009).
≈ marks a conversion by molar mass, not a printed value.

Columns and labels:
Type in all cases: functional
[1] = tested on: Mycobacterium tuberculosis; test: Antimicrobial activity against Mycobacterium tuberculosis expressing EmbC M300I mutant gene after 48 hrs
Summary of the method: (§1)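 Spot test: 20 µl exponential-phase culture spotted on 7H10 agar plus 10% OADC with EMB 0 to 128 µg/ml. Incubated at 37°C for 10 to 30 days, and growth scored against the drug-free lawn. MIC taken as the highest EMB concentration allowing growth.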

[2] = tested on: Mycobacterium tuberculosis; test: Antimicrobial activity against Mycobacterium tuberculosis expressing EmbC D249G mutant gene after 48 hrs by agar proportion method
Summary of the method: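 Agar proportion method: 10^4 CFU plated on 7H10-OADC with EMB or drug-free, and colonies counted after 4 weeks. MIC99 is the lowest concentration at which <1% of cells formed colonies.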

[3] = tested on: Mycobacterium tuberculosis; test: Antimicrobial activity against Mycobacterium tuberculosis expressing EmbC M300V mutant gene after 48 hrs; summary of the method: as §1
[4] = tested on: Mycobacterium tuberculosis; test: Antimicrobial activity against Mycobacterium tuberculosis harboring Mycobacterium smegmatis embB M292L mutant gene after 48 hrs by agar proportion method
[5] = tested on: Mycobacterium tuberculosis; test: Antimicrobial activity against Mycobacterium tuberculosis embA V280M gene after 48 hrs by agar proportion method
[6] = tested on: Mycobacterium tuberculosis; test: Antimicrobial activity against Mycobacterium tuberculosis expressing EmbC D249G mutant gene after 48 hrs; summary of the method: as §1
[7] = tested on: Mycobacterium tuberculosis; test: Antimicrobial activity against Mycobacterium tuberculosis expressing EmbC M300L mutant gene after 48 hrs; summary of the method: as §1
[8] = tested on: Mycobacterium tuberculosis; test: Antimicrobial activity against Mycobacterium tuberculosis harboring Mycobacterium smegmatis embB M292I mutant gene after 48 hrs by agar proportion method
[9] = tested on: Mycobacterium tuberculosis; test: Antimicrobial activity against Mycobacterium tuberculosis expressing EmbC T270I mutant gene after 48 hrs by agar proportion method
[10] = tested on: Mycobacterium tuberculosis; test: Antimicrobial activity against Mycobacterium tuberculosis expressing EmbC M300V mutant gene after 48 hrs by agar proportion method
[11] = tested on: Mycobacterium tuberculosis; test: Antimicrobial activity against Mycobacterium tuberculosis expressing EmbC M300I mutant gene after 48 hrs by agar proportion method
[12] = tested on: Mycobacterium tuberculosis; test: Antimicrobial activity against Mycobacterium tuberculosis expressing EmbC T270I mutant gene after 48 hrs; summary of the method: as §1
[13] = tested on: Mycobacterium tuberculosis; test: Antimicrobial activity against Mycobacterium tuberculosis harboring Mycobacterium smegmatis embB gene after 48 hrs by agar proportion method
[14] = tested on: Mycobacterium tuberculosis; test: Ratio of MIC for Mycobacterium tuberculosis expressing wild type EmbC gene to MIC for Mycobacterium tuberculosis expressing EmbC D249G mutant gene
[15] = tested on: Mycobacterium tuberculosis; test: Antimicrobial activity against Mycobacterium tuberculosis expressing EmbC M300L mutant gene after 48 hrs by agar proportion method
[16] = tested on: Mycobacterium tuberculosis; test: Antimicrobial activity against Mycobacterium tuberculosis harboring Mycobacterium smegmatis embB M292V mutant gene after 48 hrs by agar proportion method

With CC[C@@H](CO)NCCN[C@@H](CC)CO [ETHAMBUTOL] the MIC [1] was <3 µg/mL, the MIC90 [2] was <0.5 µg/mL and the MIC [3] was 0.5 µg/mL (≈ 2.45 µM). The MIC [4] was 8 µg/mL (≈ 39.2 µM), the MIC [5] was 4 µg/mL (≈ 19.6 µM) and the MIC [6] was 0.5 µg/mL (≈ 2.45 µM). It also gave an MIC [7] of 0.5 µg/mL (≈ 2.45 µM), an MIC [8] of 3 µg/mL (≈ 14.7 µM) and an MIC90 [9] of 1 µg/mL (≈ 4.89 µM). For the same molecule, the MIC90 [10] was <0.5 µg/mL, the MIC90 [11] was 1 µg/mL (≈ 4.89 µM) and the MIC [12] was 4 µg/mL (≈ 19.6 µM). For the same molecule, the MIC [13] was 8 µg/mL (≈ 39.2 µM), the Ratio [14] was 6 and the MIC90 [15] was 0.5 µg/mL (≈ 2.45 µM). For the same molecule, the MIC [16] was 3 µg/mL (≈ 14.7 µM).
